Measured values from ChEMBL document CHEMBL4825692, “Benzofuranyl-2-imidazoles as imidazoline I2 receptor ligands for Alzheimer's disease” (Eur J Med Chem, 2021).
Active and inactive are the calls of the source. The calls are words filed in the database; no cut-off is given here.

Columns and labels:
[1] = Displacement of [3H]2-BFI from imidazoline I2 receptor high affinity site in post-mortem human brain frontal cortex membrane two site model measured after 45 mins by liquid scintillation counting spectrometry
[2] = tested on: NCI-H460; assay: Cytotoxicity against human NCI-H460 cells at 100 uM by real time IncuCyte proliferation assay; format: cell-based; conditions: nci-h460, 100 µM
Method in brief: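 Adherent lines (LN-229, Capan-1, HCT-116, NCI-H460) seeded at 500–1500 cells/well and treated after overnight attachment. Suspension lines (HL-60, K-562, Z-138, DND-41) seeded at 2500–5500 cells/well directly with compound. Highest concentration 100 μM; proliferation tracked by real-time IncuCyte imaging over 72 h at 37 °C.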

[3] = Solubility of compound at pH 4.61; format: physicochemical; conditions: buffer
Method in brief: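 Solubility was measured at pH 1.13, 4.61 and 6.97, simulating gastric and intestinal fluids, and classed by European Pharmacopoeia terms.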

[4] = target: Cytochrome P450 3A4 (Homo sapiens, UniProt P08684); assay: Inhibition of CYP3A4 (unknown origin) using as 7-BFC as substrate at 10 uM; format: ADME
Sequence of Cytochrome P450 3A4 (P08684 whole entry): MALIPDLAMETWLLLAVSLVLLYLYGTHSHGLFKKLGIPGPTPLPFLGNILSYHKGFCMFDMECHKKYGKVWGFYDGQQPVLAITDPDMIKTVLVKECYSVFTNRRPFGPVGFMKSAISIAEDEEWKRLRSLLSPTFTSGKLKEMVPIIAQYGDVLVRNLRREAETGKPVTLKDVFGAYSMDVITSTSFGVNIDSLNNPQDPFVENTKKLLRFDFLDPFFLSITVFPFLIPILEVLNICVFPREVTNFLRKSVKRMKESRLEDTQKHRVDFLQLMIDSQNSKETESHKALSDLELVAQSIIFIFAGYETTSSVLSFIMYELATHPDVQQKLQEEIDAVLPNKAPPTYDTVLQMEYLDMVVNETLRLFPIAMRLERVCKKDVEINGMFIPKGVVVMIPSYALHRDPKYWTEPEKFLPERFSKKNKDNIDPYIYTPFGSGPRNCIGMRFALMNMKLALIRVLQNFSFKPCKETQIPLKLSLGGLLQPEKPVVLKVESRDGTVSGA
Method in brief: (§1)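 Recombinant human CYP1A2, CYP2C9, CYP2C19, CYP2D6 and CYP3A4 (7-BFC or DBF as probe) were tested with probe substances and fluorescent detection, with test compound at 10 μM.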

[5] = Stability in mouse plasma assessed as compound remaining after 6 hrs; format: ADME, cell-free; conditions: read-out: Stabilty
[6] = Displacement of [3H]2-BFI from imidazoline I2 receptor high affinity site in Swiss mouse brain cerebral cortex membrane measured after 45 mins by liquid scintillation counting spectrometry
[7] = organism: Rattus norvegicus; assay: Displacement of [3H]idazoxan from imidazoline I2 receptor in rat brain cerebral cortex membrane assessed as occupancy at high affinity site measured after 30 mins by liquid scintillation counting spectrometry
[8] = Stability in human plasma assessed as compound remaining after 6 hrs; format: ADME, cell-free; conditions: read-out: Stabilty
Method in brief: (§2)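 Pooled human plasma from healthy donors, sampled at 0, 1, 2 and 6 h, reported as percentage of parent remaining.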

[9] = target: Cytochrome P450 2C9 (Homo sapiens, UniProt P11712); assay: Inhibition of CYP2C9 (unknown origin) at 10 uM; format: ADME
Sequence of Cytochrome P450 2C9 (P11712 whole entry): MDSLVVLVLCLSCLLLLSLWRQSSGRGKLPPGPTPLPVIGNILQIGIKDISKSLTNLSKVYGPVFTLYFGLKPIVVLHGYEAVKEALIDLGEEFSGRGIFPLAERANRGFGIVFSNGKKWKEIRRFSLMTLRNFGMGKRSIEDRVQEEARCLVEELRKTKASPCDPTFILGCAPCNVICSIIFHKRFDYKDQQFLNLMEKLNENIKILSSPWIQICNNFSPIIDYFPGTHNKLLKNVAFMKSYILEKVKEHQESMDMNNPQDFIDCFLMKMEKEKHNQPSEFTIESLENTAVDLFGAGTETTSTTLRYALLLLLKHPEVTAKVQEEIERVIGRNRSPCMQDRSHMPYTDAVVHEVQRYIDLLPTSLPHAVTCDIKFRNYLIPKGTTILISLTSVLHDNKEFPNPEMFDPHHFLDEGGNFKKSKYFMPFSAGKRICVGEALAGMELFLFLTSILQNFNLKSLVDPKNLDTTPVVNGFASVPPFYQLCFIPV
Method in brief: as §1

[10] = Displacement of [3H]clonidine from imidazoline I1 receptor low affinity site in rat hypothalamic membranes measured after 30 mins by liquid scintillation counting spectrometry; format: cell membranes, Hypothalamus, Membrane
[11] = tested on: Mus musculus; assay: Antialzheimer activity in 5xFAD transgenic Alzheimer disease mouse model assessed as decrease in iNOS expression at 1 mg/kg/day by Western blot analysis
[12] = target: Cytochrome P450 2C19 (Homo sapiens, UniProt P33261); assay: Inhibition of CYP2C19 (unknown origin) at 10 uM; format: ADME
Sequence of Cytochrome P450 2C19 (P33261 whole entry): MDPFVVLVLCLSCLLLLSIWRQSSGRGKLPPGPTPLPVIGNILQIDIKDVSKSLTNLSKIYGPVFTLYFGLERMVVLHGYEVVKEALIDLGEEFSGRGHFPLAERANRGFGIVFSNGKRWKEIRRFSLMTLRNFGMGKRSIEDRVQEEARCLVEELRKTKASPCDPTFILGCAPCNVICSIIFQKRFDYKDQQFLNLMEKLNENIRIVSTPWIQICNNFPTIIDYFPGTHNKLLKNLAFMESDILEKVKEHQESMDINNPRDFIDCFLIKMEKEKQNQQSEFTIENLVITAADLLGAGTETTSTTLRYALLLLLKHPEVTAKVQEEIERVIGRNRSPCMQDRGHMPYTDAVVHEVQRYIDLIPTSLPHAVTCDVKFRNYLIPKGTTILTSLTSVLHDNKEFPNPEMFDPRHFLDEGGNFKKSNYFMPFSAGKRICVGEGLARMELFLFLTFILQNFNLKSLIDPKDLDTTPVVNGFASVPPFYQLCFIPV
Method in brief: as §1

[13] = Solubility of the compound in 1% DMSO solution; format: physicochemical
[14] = Stability in human plasma assessed as compound remaining after1 hrs; format: ADME, cell-free; conditions: read-out: Stabilty
Method in brief: as §2

[15] = tested on: Mus musculus; assay: Antialzheimer activity in 5xFAD transgenic Alzheimer disease mouse model assessed as decrease in heme oxygenase 1 expression at 1 mg/kg/day by Western blot analysis
[16] = tested on: Mus musculus; assay: Antialzheimer activity in 5xFAD transgenic Alzheimer disease mouse model assessed as increase in SOD1 expression at 1 mg/kg/day by Western blot analysis
[17] = Permeability of compound by PAMPA-BBB assay; format: ADME

With `Cl.c1ccc2oc(-c3ncc[nH]3)cc2c1` the pKi [1] was 8.17, the Activity [2] was “Non-Toxic” and the solubility [3] was “Soluble”. For the same molecule, the “inhibition (INH)” value [4] was “Not Active”, the remaining at 6 h [5] was 100% and the pKi [6] was 9.92. The Activity [7] was 79%, the remaining at 6 h [8] was 57% and the “inhibition (INH)” value [9] was “Not Active”. The Ki [10] was 115 µM, the Activity [11] was “Active” and the “inhibition (INH)” value [12] was “Not Active”. For the same molecule, the solubility [13] was 52.5 µM, the remaining at 1 h [14] was 83% and the Activity [15] was “Active”. For the same molecule, the Activity [16] was “Active” and the Papp [17] was 13.6 ×10⁻⁶ cm/s.
